Activity calls are given as the source filed them. No cut-off for these calls is given here.
Assays:
Mus musculus [1] = test: (§1) Antiinflammatory activity in C57BL6/J mouse model of TLR3-induced acute airway inflammation assessed as inhibition of elevated MCP1 levels in BALF at 10 mg/kg, po pre-treated 1 day before poly(I:C) stimulation followed by compound re-dosing at 10 mg/kg, po before another poly(I:C) stimulation and measured after 1 day post last poly(I:C) stimulation by cytokine Bio-Plex assay; format: functional, organism-based
Method in brief: (§2)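 Male C57BL/6J mice, 12 weeks old, 5 per group, dosed 10 mg/kg the day before and again immediately before intranasal poly(I:C) (300 μg in 50 μL PBS). BALF was collected 1 day later by two 1 mL PBS lavages and centrifuged at 800 × g for 5 min at 4 °C. Supernatant cytokines were measured by multiplex bead immunoassay against recombinant standards in triplicate.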

Mus musculus [2] = test: as §1, with “In-vivo inhibition of BRD4” for “Antiinflammatory activity”, “reduction in H3K122Ac” for “inhibition of elevated MCP1”, “lung” for “BALF”, “immunofluorescence staining” for “cytokine Bio-Plex assay”; format: functional, organism-based
Method in brief: (§3)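 Male C57BL/6J mice, 5 per group, dosed 10 mg/kg before and again at intranasal poly(I:C) challenge (300 μg). Lungs were taken 1 day later, paraffin sections made, and antigen retrieved at pH 9.0. Sections were stained with anti-acetyl-H3K122 and an Alexa 568 secondary with DAPI, imaged by confocal at 63×, and total fluorescence reported as fold change.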

Mus musculus [3] = test: as §1, with “IL-6” for “MCP1”; format: functional, organism-based; method in brief: as §2
Mus musculus [4] = test: as §1, with “elevated ISG54 gene expression” for “elevated MCP1 levels”, “in lung” for “in BALF”, “mg/kg, ip” for “mg/kg, po”, “stimulation” for “stimulation by cytokine Bio-Plex assay”; format: functional, organism-based
Method in brief: (§4)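 Male C57BL/6J mice, 12 weeks old, 5 per group, dosed 10 mg/kg one day before challenge and again immediately before intranasal poly(I:C) (300 μg in 50 μL PBS). Controls were vehicle alone and poly(I:C) alone. Lungs were taken 1 day later. Gene expression in lung tissue was measured by qRT-PCR, normalized to PPIA.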

Mus musculus [5] = test: as §1, with “elevated IL6 gene expression” for “elevated MCP1 levels”, “in lung” for “in BALF”, “mg/kg, ip” for “mg/kg, po”, “stimulation” for “stimulation by cytokine Bio-Plex assay”; format: functional, organism-based; method in brief: as §4
[6] = Half life in Sprague-Dawley rat at 10 mg/kg, iv measured after 2 to 26 hrs; format: ADME, organism-based; conditions: in vivo
Mus musculus [7] = test: as §1, with “ISG54 gene expression” for “MCP1 levels”, “lung” for “BALF”, “stimulation” for “stimulation by cytokine Bio-Plex assay”; format: functional, organism-based; method in brief: as §4
Mus musculus [8] = test: as §1, with “total cells” for “MCP1 levels”, “stimulation” for “stimulation by cytokine Bio-Plex assay”; format: functional, organism-based
Method in brief: (§5)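 Male C57BL/6J mice, 12 weeks old, 5 per group, dosed 10 mg/kg one day before and again immediately before intranasal poly(I:C) (300 μg/50 μL PBS). BALF was collected 1 day later. Total viable cells were counted by trypan blue with a hemocytometer. Neutrophils were counted as a differential of 300 cells on Wright-Giemsa stained cytospins.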

Mus musculus [9] = test: as §1, with “CIG5 gene expression” for “MCP1 levels”, “lung” for “BALF”, “stimulation” for “stimulation by cytokine Bio-Plex assay”; format: functional, organism-based; method in brief: as §4
Mus musculus [10] = test: as §1, with “KC” for “MCP1”; format: functional, organism-based; method in brief: as §2
Mus musculus [11] = test: as §1, with “elevated RANTES” for “elevated MCP1”, “mg/kg, ip” for “mg/kg, po”; format: functional, organism-based; method in brief: as §2
[12] = AUC (0 to t) in Sprague-Dawley rat at 10 mg/kg, iv measured after 2 to 26 hrs; format: ADME, organism-based; conditions: in vivo
[13] = Cmax in Sprague-Dawley rat at 10 mg/kg, iv measured after 2 to 26 hrs; format: ADME, organism-based; parameters: dose 10 mg/kg, route intravenous; conditions: in vivo
[14] = Cmax in Sprague-Dawley rat at 20 mg/kg, po measured after 2 to 26 hrs; format: ADME, organism-based; parameters: dose 20 mg/kg, route oral; conditions: in vivo
Mus musculus [15] = test: as §1, with “neutrophils” for “MCP1 levels”, “stimulation” for “stimulation by cytokine Bio-Plex assay”; format: functional, organism-based; method in brief: as §5
[16] = AUC (0 to t) in Sprague-Dawley rat at 20 mg/kg, po measured after 2 to 26 hrs; format: ADME, organism-based; conditions: in vivo
Mus musculus [17] = test: In-vivo inhibition of BRD4 in C57BL6/J mouse model of TLR3-induced acute airway inflammation assessed as reduction in H3K122Ac levels in lung at 10 mg/kg, ip pre-treated 1 day before poly(I:C) stimulation followed by compound re-dosing at 10 mg/kg, ip before another poly(I:C) stimulation and measured after 1 day post last poly(I:C) stimulation by immunofluorescence staining; format: functional, organism-based; method in brief: as §3
Mus musculus [18] = test: as §1, with “RANTES” for “MCP1”; format: functional, organism-based; method in brief: as §2
Mus musculus [19] = test: as §1, with “elevated total cells” for “elevated MCP1 levels”, “mg/kg, ip” for “mg/kg, po”, “stimulation” for “stimulation by cytokine Bio-Plex assay”; format: functional, organism-based; method in brief: as §5
[20] = Half life in Sprague-Dawley rat at 20 mg/kg, po measured after 2 to 26 hrs; format: ADME, organism-based; conditions: in vivo
Mus musculus [21] = test: as §1, with “elevated KC” for “elevated MCP1”, “mg/kg, ip” for “mg/kg, po”; format: functional, organism-based; method in brief: as §2
Mus musculus [22] = test: Antiinflammatory activity in C57BL6/J mouse model of TLR3-induced acute airway inflammation assessed as inhibition of neutrophilic inflammation around small and medium-sized airways at 10 mg/kg, ip pre-treated 1 day before poly(I:C) stimulation followed by compound re-dosing at 10 mg/kg, ip before another poly(I:C) stimulation and measured after 1 day post last poly(I:C) stimulation by …; format: functional
Mus musculus [23] = test: as §1, with “elevated IL-6” for “elevated MCP1”, “mg/kg, ip” for “mg/kg, po”; format: functional, organism-based; method in brief: as §2
[24] = Total clearance in Sprague-Dawley rat at 10 mg/kg, iv measured after 2 to 26 hrs; format: ADME, organism-based; conditions: in vivo
Method in brief: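 Male Sprague-Dawley rats received a single dose either intravenously (10 mg/kg) or orally. Plasma concentration–time curves were followed after each route. Total clearance (CL) came from the i.v. arm, and oral bioavailability (F) was derived by comparing the p.o. and i.v. profiles.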

Mus musculus [25] = test: as §1, with “mg/kg, ip” for “mg/kg, po”; format: functional, organism-based; method in brief: as §2
Mus musculus [26] = test: as §1, with “elevated neutrophils” for “elevated MCP1 levels”, “mg/kg, ip” for “mg/kg, po”, “stimulation” for “stimulation by cytokine Bio-Plex assay”; format: functional, organism-based; method in brief: as §5

SMILES	inhibition (Mus musculus [1])	inhibition (Mus musculus [2])	inhibition (Mus musculus [3])	inhibition (Mus musculus [4])	inhibition (Mus musculus [5])	half-life [6]	inhibition (Mus musculus [7])	inhibition (Mus musculus [8])	inhibition (Mus musculus [9])	inhibition (Mus musculus [10])	inhibition (Mus musculus [11])	AUC(0-t) [12]	Cmax [13]	Cmax [14]	inhibition (Mus musculus [15])	AUC(0-t) [16]	inhibition (Mus musculus [17])	inhibition (Mus musculus [18])	inhibition (Mus musculus [19])	half-life [20]	also measured
COc1cc(OC)c2c(=O)cc(-c3cc(C)c(OC[C@H](O)CN4CCCCC4)c(C)c3)oc2c1	Active	Active	Active	Active	Active	3.5 h	Active	Active	Active	Active	Active	6760 ng·h/mL	2860 ng/mL	575 ng/mL	Active	5170 ng·h/mL	Active	Active	Active	2.4 h	inhibition (Mus musculus [21]): Active; inhibition in vivo at 10 mg/kg (Mus musculus [22]): 100%; inhibition (Mus musculus [23]): Active; clearance [24]: 24.7 mL/min/kg; inhibition (Mus musculus [25]): Active; inhibition (Mus musculus [26]): Active
COc1cc(OC)c2c(=O)cc(-c3cc(C)c(OC[C@H](O)CN4CCN(C)CC4)c(C)c3)oc2c1	Active	Active	Active	Active	Active	4.1 h	Active	Active	Active	Active	Active	7030 ng·h/mL	2090 ng/mL	606 ng/mL	Active	4970 ng·h/mL	Active	Active	Active	2.8 h	inhibition (Mus musculus [21]): Active; inhibition in vivo at 10 mg/kg (Mus musculus [22]): 100%; inhibition (Mus musculus [23]): Active; clearance [24]: 24.7 mL/min/kg; inhibition (Mus musculus [25]): Active; inhibition (Mus musculus [26]): Active

Reference: ChEMBL document CHEMBL4402595, “Discovery of Orally Bioavailable Chromone Derivatives as Potent and Selective BRD4 Inhibitors: Scaffold Hopping, Optimization, and Pharmacological Evaluation” (J Med Chem, 2020)
